# In ChEMBL document CHEMBL1139420, “Antibacterial profile against drug-resistant Staphylococcus epidermidis clinical strain and structure-activity relationship studies of 1H-pyrazolo[3,4-b]pyridine and thieno[2,3-b]pyridine derivatives” (Bioorg Med Chem, 2008):
# Active and inactive are the calls of the source. No cut-off for these calls is given here.
# Tests used:
# [1] = test system: Enterobacter cloacae; test: Antibacterial activity against drug-resistant Enterobacter cloacae clinical isolate assessed as inhibition zone diameter after 24 hrs by antibacterial susceptibility test; assay type: functional, organism-based
# [2] = test system: Serratia marcescens; test: Antibacterial activity against drug-resistant Serratia marcescens clinical isolate assessed as inhibition zone diameter after 24 hrs by antibacterial susceptibility test; assay type: functional, organism-based
# [3] = Cytotoxicity against human PBMC assessed as cell viability at 700 uM after 3 to 5 days by XTT method; assay type: cell-based; conditions: PBMC (peripheral blood mononuclear cells), read-out: Activity
# Procedure, shortened: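 Human PBMCs from healthy donors isolated by density gradient from buffy coats, kept in RPMI 1640 with 10% heat-inactivated FBS, penicillin, streptomycin, 2 mM glutamine, 10 mM Hepes; stimulated 2–3 days with 5 µg/mL PHA, then kept with 5 U/mL IL-2. Compound at 700 µM, 5% CO2, 37 °C; XTT added, OD 450 nm after 2 h; duplicate, at least three times.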
# [4] = test system: Escherichia coli; test: Antibacterial activity against drug-resistant Escherichia coli clinical isolate assessed as inhibition zone diameter after 24 hrs by antibacterial susceptibility test; assay type: functional, organism-based
# [5] = test system: Staphylococcus epidermidis; test: Antibacterial activity against drug-resistant Staphylococcus epidermidis clinical isolate assessed as inhibition zone diameter after 24 hrs by antibacterial susceptibility test; assay type: functional
# [6] = test system: Pseudomonas aeruginosa; test: Antibacterial activity against drug-resistant Pseudomonas aeruginosa clinical isolate assessed as inhibition zone diameter after 24 hrs by antibacterial susceptibility test; assay type: functional, organism-based
# [7] = test system: Klebsiella pneumoniae; test: Antibacterial activity against drug-resistant Klebsiella pneumoniae clinical isolate assessed as inhibition zone diameter after 24 hrs by antibacterial susceptibility test; assay type: functional, organism-based
# [8] = test system: Proteus mirabilis; test: Antibacterial activity against drug-resistant Proteus mirabilis clinical isolate assessed as inhibition zone diameter after 24 hrs by antibacterial susceptibility test; assay type: functional, organism-based
# [9] = test system: Acinetobacter calcoaceticus; test: Antibacterial activity against drug-resistant Acinetobacter calcoaceticus clinical isolate assessed as inhibition zone diameter after 24 hrs by antibacterial susceptibility test; assay type: functional, organism-based
# [10] = test system: Enterococcus faecalis; test: Antibacterial activity against drug-resistant Enterococcus faecalis clinical isolate assessed as inhibition zone diameter after 24 hrs by antibacterial susceptibility test; assay type: functional, organism-based
SMILES,Activity [1],Activity [2],viability at 700 µM [3],Activity [4],inhibition zone (IZ) [5],Activity [6],Activity [7],Activity [8],Activity [9],Activity [10]
O=C(O)c1cnc2c(cnn2-c2ccccc2)c1Nc1ccccc1,inactive,inactive,91%,inactive,0 mm,inactive,inactive,inactive,inactive,inactive
O=C(O)c1cnc2sccc2c1Nc1cccc(F)c1,inactive,inactive,100%,inactive,0 mm,inactive,inactive,inactive,inactive,inactive
Cc1ccc(Nc2c(C(=O)O)cnc3c2cnn3-c2ccccc2)cc1,inactive,inactive,100%,inactive,0 mm,inactive,inactive,inactive,inactive,inactive
O=C(O)c1cnc2c(cnn2-c2ccccc2)c1Nc1ccc([N+](=O)[O-])cc1,inactive,inactive,88%,inactive,0 mm,inactive,inactive,inactive,inactive,inactive
O=C(O)c1cnc2sccc2c1Nc1ccc(Cl)cc1,inactive,inactive,100%,inactive,0 mm,inactive,inactive,inactive,inactive,inactive
O=C(O)c1cnc2c(cnn2-c2ccccc2)c1Nc1ccc(Br)cc1,inactive,inactive,92%,inactive,10 mm,inactive,inactive,inactive,inactive,inactive
COc1ccc(Nc2c(C(=O)O)cnc3sccc23)cc1,inactive,inactive,100%,inactive,0 mm,inactive,inactive,inactive,inactive,inactive
O=C(O)c1cnc2sccc2c1Nc1ccccc1,inactive,inactive,100%,inactive,0 mm,inactive,inactive,inactive,inactive,inactive
COc1ccc(Nc2c(C(=O)O)cnc3c2cnn3-c2ccccc2)cc1,inactive,inactive,100%,inactive,0 mm,inactive,inactive,inactive,inactive,inactive
O=C(O)c1cnc2sccc2c1Nc1cccc(Br)c1,inactive,inactive,100%,inactive,0 mm,inactive,inactive,inactive,inactive,inactive
O=C(O)c1cnc2sccc2c1Nc1ccc(Br)cc1,inactive,inactive,100%,inactive,0 mm,inactive,inactive,inactive,inactive,inactive
COc1cccc(Nc2c(C(=O)O)cnc3sccc23)c1,inactive,inactive,100%,inactive,0 mm,inactive,inactive,inactive,inactive,inactive
O=C(O)c1cnc2sccc2c1Nc1cccc([N+](=O)[O-])c1,inactive,inactive,100%,inactive,0 mm,inactive,inactive,inactive,inactive,inactive
CN[C@H](CC(C)C)C(=O)N[C@H]1C(=O)N[C@@H](CC(N)=O)C(=O)N[C@H]2C(=O)N[C@H]3C(=O)N[C@H](C(=O)N[C@H](C(=O)O)c4cc(O)cc(O)c4-c4cc3ccc4O)[C@H](O)c3ccc(c(Cl)c3)Oc3cc2cc(c3O[C@@H]2O[C@H](CO)[C@@H](O)[C@H](O)[C@H]2O[C@H]2C[C@](C)(N)[C@H](O)[C@H](C)O2)Oc2ccc(cc2Cl)[C@H]1O [VANCOMYCIN],,,,,15 mm,,,,,
Cc1ccc(Nc2c(C(=O)O)cnc3sccc23)cc1,inactive,inactive,100%,inactive,0 mm,inactive,inactive,inactive,inactive,inactive
O=C(O)c1cnc2sccc2c1Nc1ccc([N+](=O)[O-])cc1,inactive,inactive,100%,inactive,0 mm,inactive,inactive,inactive,inactive,inactive
O=C(O)c1cnc2c(cnn2-c2ccccc2)c1Nc1ccc(Cl)cc1,inactive,inactive,100%,inactive,0 mm,inactive,inactive,inactive,inactive,inactive
Cc1cccc(Nc2c(C(=O)O)cnc3sccc23)c1,inactive,inactive,100%,inactive,0 mm,inactive,inactive,inactive,inactive,inactive
O=C(O)c1cnc2sccc2c1Nc1ccc(F)cc1,inactive,inactive,100%,inactive,0 mm,inactive,inactive,inactive,inactive,inactive
